This passage reports T/C and Activity results from ChEMBL document CHEMBL3243962, “Antileukemic activity of derivatives of 1,2-dimethyl-3,4-bis(hydroxymethyl)-5-phenylpyrrole bis(N-methylcarbamate)” (J Med Chem, 1979).

Data set [1] deals with P388. Put plainly: Antitumor activity against mouse P388 cells allografted in CD2F1 mouse assessed as increase in mouse survival at 12.5 mg/kg, ip of total 9 doses starting 24 hrs post tumor inoculation measured on day 5 of inoculation relative to control. It is filed as functional. As to conditions: route intraperitoneal. The essentials: (§1)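 Male CD2F1 mice inoculated ip with 6×10^6 P388 leukemia cells. Dosing was ip as a suspension in distilled water–Tween 80, nine daily doses starting 24 h after inoculation. Activity was read as median survival time of treated vs control mice (% T/C); % T/C ≥ 120 was considered significant. Groups were 6 mice.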

For data set [2], the system named is P388. Kind of data set: Antitumor activity against mouse P388 cells allografted in CD2F1 mouse assessed as increase in mouse survival at 200 mg/kg, ip of total 9 doses starting 24 hrs post tumor inoculation measured on day 5 of inoculation relative to control. As to conditions: route intraperitoneal. Format: functional. The essentials: as §1
For data set [3], the system named is Mus musculus. Put plainly: Toxicity in mouse P388 cells allografted CD2F1 mouse assessed as body weight loss at 12.5 mg/kg, ip of total 9 doses starting 24 hrs post tumor inoculation measured on day 5 of inoculation relative to control. It is filed as organism-based. Further details: dose 12.5 mg/kg, route intraperitoneal. The following applies: in vivo. The method in brief: (§2)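 Male CD2F1 mice inoculated ip with 6×10^6 P388 leukemia cells. Compounds given ip as distilled water–Tween 80 suspension, nine daily doses starting 24 h after inoculation; six mice per dose group. Treated-minus-control body-weight change (T − C) and toxicity-day survivors recorded on day 5 (4 days after first dose).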

The test system of data set [4] is Mus musculus. Kind of data set: Toxicity in mouse P388 cells allografted CD2F1 mouse assessed as mouse survival at 100 mg/kg, ip of total 9 doses starting 24 hrs post tumor inoculation measured on day 5 of inoculation relative to control. Format: organism-based. Further details: dose 100 mg/kg, route intraperitoneal. As to conditions: in vivo. The essentials:
(§3)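 Male CD2F1 mice bearing ip P388 leukemia (6×10^6 cells) were dosed ip with nine daily doses in distilled water–Tween 80 suspension, starting 24 h after inoculation. Survivors per group of 6 were counted on day 5, i.e. 4 days after the first dose. Body-weight change of treated minus control mice was also recorded.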

Data set [5] concerns Mus musculus. Kind of data set: Toxicity in mouse P388 cells allografted CD2F1 mouse assessed as body weight loss at 25 mg/kg, ip of total 9 doses starting 24 hrs post tumor inoculation measured on day 5 of inoculation relative to control. It is filed as organism-based. The arrangement: dose 25 mg/kg, route intraperitoneal. The following applies: in vivo. The essentials: as §2

The test system of data set [6] is Mus musculus. Kind of data set: Toxicity in mouse P388 cells allografted CD2F1 mouse assessed as mouse survival at 50 mg/kg, ip of total 9 doses starting 24 hrs post tumor inoculation measured on day 5 of inoculation relative to control. Format: organism-based. Further details: dose 50 mg/kg, route intraperitoneal. The following applies: in vivo. The essentials:
as §3

The test system of data set [7] is Mus musculus. Kind of data set: Toxicity in mouse P388 cells allografted CD2F1 mouse assessed as body weight loss at 100 mg/kg, ip of total 9 doses starting 24 hrs post tumor inoculation measured on day 5 of inoculation relative to control. Format: organism-based. Further details: dose 100 mg/kg, route intraperitoneal. The following applies: in vivo. The essentials: as §2

Data set [8] has as its system P388. Put plainly: Antitumor activity against mouse P388 cells allografted in CD2F1 mouse assessed as increase in mouse survival at 25 mg/kg, ip of total 9 doses starting 24 hrs post tumor inoculation measured on day 5 of inoculation relative to control. It is filed as functional. The following applies: route intraperitoneal. The method in brief: as §1
For data set [9], the system named is Mus musculus. Kind of data set: Toxicity in mouse P388 cells allografted CD2F1 mouse assessed as mouse survival at 25 mg/kg, ip of total 9 doses starting 24 hrs post tumor inoculation measured on day 5 of inoculation relative to control. Format: organism-based. The arrangement: dose 25 mg/kg, route intraperitoneal. The following applies: in vivo. The method in brief: as §3

Data set [10] concerns Mus musculus. Put plainly: Toxicity in mouse P388 cells allografted CD2F1 mouse assessed as mouse survival at 12.5 mg/kg, ip of total 9 doses starting 24 hrs post tumor inoculation measured on day 5 of inoculation relative to control. It is filed as organism-based. The arrangement: dose 12.5 mg/kg, route intraperitoneal. As to conditions: in vivo. The method in brief: as §3

In data set [11] the test system is Mus musculus. Put plainly: Toxicity in mouse P388 cells allografted CD2F1 mouse assessed as body weight loss at 50 mg/kg, ip of total 9 doses starting 24 hrs post tumor inoculation measured on day 5 of inoculation relative to control. Format: organism-based. The following applies: in vivo. The arrangement: dose 50 mg/kg, route intraperitoneal. The essentials: as §2

The test system of data set [12] is Mus musculus. Kind of data set: Toxicity in mouse P388 cells allografted CD2F1 mouse assessed as body weight loss at 200 mg/kg, ip of total 9 doses starting 24 hrs post tumor inoculation measured on day 5 of inoculation relative to control. It is filed as organism-based. Further details: dose 200 mg/kg, route intraperitoneal. As to conditions: in vivo. The method in brief: as §2

The subject of data set [13] is Mus musculus. Kind of data set: Toxicity in mouse P388 cells allografted CD2F1 mouse assessed as mouse survival at 200 mg/kg, ip of total 9 doses starting 24 hrs post tumor inoculation measured on day 5 of inoculation relative to control. Format: organism-based. Further details: dose 200 mg/kg, route intraperitoneal. The following applies: in vivo. The method in brief: as §3

The subject of data set [14] is P388. Put plainly: Antitumor activity against mouse P388 cells allografted in CD2F1 mouse assessed as increase in mouse survival at 100 mg/kg, ip of total 9 doses starting 24 hrs post tumor inoculation measured on day 5 of inoculation relative to control. As to conditions: route intraperitoneal. Format: functional. The method in brief: as §1
Data set [15] relates to P388. Kind of data set: Antitumor activity against mouse P388 cells allografted in CD2F1 mouse assessed as increase in mouse survival at 50 mg/kg, ip of total 9 doses starting 24 hrs post tumor inoculation measured on day 5 of inoculation relative to control. Format: functional. As to conditions: route intraperitoneal. The method in brief:
as §1

The subject of data set [16] is P388. Kind of data set: Antitumor activity against mouse P388 cells allografted in CD2F1 mouse assessed as increase in mouse survival at 15 mg/kg, ip of total 9 doses starting 24 hrs post tumor inoculation measured on day 5 of inoculation relative to control. It is filed as functional. As to conditions: route intraperitoneal. The method in brief:
as §1

Data set [17] has as its system Mus musculus. Put plainly: Toxicity in mouse P388 cells allografted CD2F1 mouse assessed as body weight loss at 60 mg/kg, ip of total 9 doses starting 24 hrs post tumor inoculation measured on day 5 of inoculation relative to control. The arrangement: dose 60 mg/kg, route intraperitoneal. As to conditions: in vivo. It is filed as organism-based. The method in brief: as §2

The subject of data set [18] is Mus musculus. Put plainly: Toxicity in mouse P388 cells allografted CD2F1 mouse assessed as body weight loss at 7.5 mg/kg, ip of total 9 doses starting 24 hrs post tumor inoculation measured on day 5 of inoculation relative to control. Format: organism-based. The arrangement: dose 7.5 mg/kg, route intraperitoneal. As to conditions: in vivo. The essentials:
as §2

The subject of data set [19] is Mus musculus. Kind of data set: Toxicity in mouse P388 cells allografted CD2F1 mouse assessed as mouse survival at 15 mg/kg, ip of total 9 doses starting 24 hrs post tumor inoculation measured on day 5 of inoculation relative to control. It is filed as organism-based. Further details: dose 15 mg/kg, route intraperitoneal. As to conditions: in vivo. The essentials: as §3

Data set [20] relates to Mus musculus. Put plainly: Toxicity in mouse P388 cells allografted CD2F1 mouse assessed as body weight loss at 120 mg/kg, ip of total 9 doses starting 24 hrs post tumor inoculation measured on day 5 of inoculation relative to control. It is filed as organism-based. Further details: dose 120 mg/kg, route intraperitoneal. The following applies: in vivo. The essentials: as §2

In data set [21] the test system is Mus musculus. Put plainly: Toxicity in mouse P388 cells allografted CD2F1 mouse assessed as body weight loss at 15 mg/kg, ip of total 9 doses starting 24 hrs post tumor inoculation measured on day 5 of inoculation relative to control. It is filed as organism-based. The arrangement: dose 15 mg/kg, route intraperitoneal. As to conditions: in vivo. The method in brief:
as §2

Data set [22] deals with P388. Kind of data set: Antitumor activity against mouse P388 cells allografted in CD2F1 mouse assessed as increase in mouse survival at 30 mg/kg, ip of total 9 doses starting 24 hrs post tumor inoculation measured on day 5 of inoculation relative to control. It is filed as functional. The following applies: route intraperitoneal. The method in brief: as §1
Data set [23] has as its system Mus musculus. Put plainly: Toxicity in mouse P388 cells allografted CD2F1 mouse assessed as body weight loss at 30 mg/kg, ip of total 9 doses starting 24 hrs post tumor inoculation measured on day 5 of inoculation relative to control. The following applies: in vivo. Format: organism-based. The arrangement: dose 30 mg/kg, route intraperitoneal. The method in brief: as §2

Data set [24] has as its system P388. Kind of data set: Antitumor activity against mouse P388 cells allografted in CD2F1 mouse assessed as increase in mouse survival at 60 mg/kg, ip of total 9 doses starting 24 hrs post tumor inoculation measured on day 5 of inoculation relative to control. It is filed as functional. The following applies: route intraperitoneal. The essentials:
as §1

In data set [25] the test system is Mus musculus. Kind of data set: Toxicity in mouse P388 cells allografted CD2F1 mouse assessed as mouse survival at 7.5 mg/kg, ip of total 9 doses starting 24 hrs post tumor inoculation measured on day 5 of inoculation relative to control. Further details: dose 7.5 mg/kg, route intraperitoneal. The following applies: in vivo. It is filed as organism-based. The method in brief:
as §3

Data set [26] concerns P388. Put plainly: Antitumor activity against mouse P388 cells allografted in CD2F1 mouse assessed as increase in mouse survival at 7.5 mg/kg, ip of total 9 doses starting 24 hrs post tumor inoculation measured on day 5 of inoculation relative to control. As to conditions: route intraperitoneal. Format: functional. The method in brief: as §1
In data set [27] the test system is Mus musculus. Kind of data set: Toxicity in mouse P388 cells allografted CD2F1 mouse assessed as mouse survival at 30 mg/kg, ip of total 9 doses starting 24 hrs post tumor inoculation measured on day 5 of inoculation relative to control. Format: organism-based. The arrangement: dose 30 mg/kg, route intraperitoneal. As to conditions: in vivo. The essentials: as §3

As a reminder, the T/C is the result in the treated group divided by that in the control group, in per cent. In the case of `CNC(=O)OCc1c(COC(=O)NC)c(-c2ccc(S(C)(=O)=O)cc2)n(C)c1C`, the T/C in the data set on P388 [1] was 136%; in the data set with P388 [2] it was 198%; in the data set on P388 [8] it was 144%; in the data set with P388 [14], 180%; with P388 [15], 162%. Also, the Activity in the data set on Mus musculus [3] is listed as 0.4 g; in the data set with Mus musculus [4], “Non-toxic”; in the data set with Mus musculus [5], 0.8 g; in the data set with Mus musculus [6], “Non-toxic”; with Mus musculus [7], 2.1 g; in the data set with Mus musculus [9] it was “Non-toxic”. In addition, the Activity entry is “Non-toxic” in the data set with Mus musculus [10], 1.1 g with Mus musculus [11], 3.7 g in the data set on Mus musculus [12] and “Non-toxic” with Mus musculus [13].

Consider `CCCCOc1ccc(-c2c(COC(=O)NC)c(COC(=O)NC)c(C)n2C)cc1`, for which the T/C with P388 [16] is given as 146%; in the data set with P388 [22] it was 144%; in the data set with P388 [24] it was 90%; in the data set on P388 [26], 137%. Besides, the Activity is given as 4.1 g in the data set on Mus musculus [17]; 1.3 g in the data set on Mus musculus [18]; “Non-toxic” in the data set with Mus musculus [19]; 3.4 g with Mus musculus [20]; 2.1 g in the data set with Mus musculus [21]; 2.8 g with Mus musculus [23]. Also, the Activity entry in the data set with Mus musculus [25] and with Mus musculus [27] was “Non-toxic” each time.
